The data set in a line: Oral bioavailability in […] rat at 1 or 5 mg/kg. The note with it: in vivo. In kind it is ADME, organism-based. The gist of the method:
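Rat PK: iv dosing at 0.4 or 1 mg/kg as a 60% PEG solution, po dosing at 1 or 5 mg/kg as an aqueous suspension with 1% methylcellulose.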

A word on the bioavailability: it is the share of a dose that reaches the circulation, judged against a reference dose that is usually intravenous. Low values mean little systemic uptake, high ones much systemic uptake. `N#Cc1ccnc(Nc2cc(C3CCN(C4COC4)CC3)n(C3CCCC3)n2)c1`: the bioavailability was 58%.

The record behind these values is ChEMBL document CHEMBL3627690, “Scaffold-Hopping and Structure-Based Discovery of Potent, Selective, And Brain Penetrant N-(1H-Pyrazol-3-yl)pyridin-2-amine Inhibitors of Dual Leucine Zipper Kinase (DLK, MAP3K12)” (J Med Chem, 2015).
